Experimental data published in publication PMC2920599 (Journal of medicinal chemistry, 2010).
Structures can show the parent of a compound that is named as a salt. Where two headings read alike, the source gives them in different places.

Key:
[1] = tested on: Renal; experiment: NCI 60 cell panel, five-concentration assay, renal subpanel; assay type: cell-based; conditions: total growth inhibition; 48 h exposure
[2] = tested on: Leukemia; experiment: NCI 60 cell panel, five-concentration assay, leukemia subpanel; assay type: cell-based; conditions: total growth inhibition; 48 h exposure
[3] = tested on: Breast; experiment: NCI 60 cell panel, five-concentration assay, breast subpanel; assay type: cell-based; conditions: total growth inhibition; 48 h exposure
[4] = tested on: full NCI 60 cell panel; conditions: for GI50: read-out: GI50 MG-MID (mean GI50)
[5] = tested on: Melanoma; experiment: NCI 60 cell panel, five-concentration assay, melanoma subpanel; assay type: cell-based; conditions: total growth inhibition; 48 h exposure
[6] = tested on: Prostate; experiment: NCI 60 cell panel, five-concentration assay, prostate subpanel; assay type: cell-based; conditions: total growth inhibition; 48 h exposure
[7] = tested on: NSCLC; experiment: NCI 60 cell panel, five-concentration assay, NSCLC subpanel; assay type: cell-based; conditions: total growth inhibition; 48 h exposure
[8] = tested on: CNS; experiment: NCI 60 cell panel, five-concentration assay, CNS subpanel; assay type: cell-based; conditions: total growth inhibition; 48 h exposure
[9] = tested on: Colon; experiment: NCI 60 cell panel, five-concentration assay, colon subpanel; assay type: cell-based; conditions: total growth inhibition; 48 h exposure
[10] = tested on: Ovarian; experiment: NCI 60 cell panel, five-concentration assay, ovarian subpanel; assay type: cell-based; conditions: total growth inhibition; 48 h exposure
[11] = tested on: MCF-7 breast cancer cells; experiment: Growth and death of MCF-7 cells; assay type: cell-based, human; conditions: 200 nM, viable cells counted daily
How it was run: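 MCF-7 cells grown in RPMI 1640 with 10% FBS and 2 mM L-glutamine at 37°C, 5% CO2. Plated at 2×10^4 cells/cm2; compound added 24 h later from 10 mmol/L DMSO working solutions, with DMSO-only controls. Cells harvested with 0.11% trypsin/0.02% EDTA and counted; viability by trypan blue exclusion. Treated vs control compared by Student t-test, P<0.05.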

[12] = tested on: p53; experiment: Western blotting of p53 in MCF-7 cells; assay type: cell-based, human; conditions: 5 μM; for p53 expression: 20 h
[13] = tested on: female athymic nude mouse; conditions: in vivo, ip
[14] = tested on: ERK1/2; experiment: Western blotting of ERK1/2 phosphorylation in MCF-7 cells; assay type: cell-based, human; conditions: 5 μM, 20 h
How it was run: (§1)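 MCF-7 cells treated 20 h, then collected in 20 mM HEPES pH 7.5 with 5 mM DTT, 2 mM EDTA, 0.1% CHAPS, 0.1% Triton X-100 and protease inhibitors, and freeze-thawed twice. Extracts run on SDS-PAGE at 80 μg protein/lane and immunoblotted for total and phosphorylated ERK1/2 and Akt, p53, p21 and β-actin. Blots representative of at least three experiments.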

[15] = tested on: full NCI 60 cell panel; experiment: cells; conditions: Homo sapiens, 48 h, read-out: GI50 MG-MID (mean GI50)
[16] = tested on: Bax; experiment: Bax content in MCF-7 cells; assay type: cell-based, human
How it was run: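 MCF-7 cells seeded at 1×10^4 cells/cm2 on glass coverslips and treated. Then fixed in 3% p-formaldehyde, washed with 0.1 M glycine in PBS, and permeabilised in 70% ice-cold ethanol. Stained 1 h at room temperature with mouse monoclonal anti-Bax, then FITC anti-mouse IgG for 1 h, with propidium iodide for nuclei. Confocal imaging used sequential 488 and 568 nm excitation; image representative of three experiments.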

[17] = tested on: MCF-7 cells; experiment: Cell cycle analysis of MCF-7 cells by flow cytometry; assay type: cell-based, human; conditions: 200 nM, 24 and 48 h
[18] = tested on: Akt; experiment: Western blotting of Akt phosphorylation in MCF-7 cells; assay type: cell-based, human; conditions: 5 μM, 20 h
How it was run: as §1

[19] = tested on: p21; experiment: Western blotting of p21 in MCF-7 cells; assay type: cell-based, human; conditions: 5 μM, 24 h
[20] = calculated panel mean, 48 h exposure
[21] = read-out: LC50 MG-MID (mean LC50), calculated panel mean, 48 h exposure

Row | Structure (SMILES) | TGI Renal [1] | TGI Leukemia [2] | TGI Breast [3] | TGI MG-MID (mean TGI) [4, 20] | GI50 [4, 20] | TGI Melanoma [5] | TGI Prostate [6] | TGI NSCLC [7] | TGI CNS [8] | TGI Colon [9] | TGI Ovarian [10] | CC50 [4] | further results
1 | COc1cc2c(/C=C3/C(=O)Nc4cc(Cl)ccc43)c(Cl)[nH]c2cc1C [Compound 7] | 7.08 µM | 4.79 µM | 2.63 µM | 6.61 µM | 210 nM | 11.48 µM | 5.25 µM | 11.48 µM | 4.37 µM | 3.55 µM | 14.79 µM | – | –
2 | COc1cc2c(/C=C3/C(=O)N(C)c4ccccc43)c(Cl)n(C)c2cc1C [Compound 13] | 10.23 µM | 4.07 µM | 13.18 µM | 11.48 µM | 320 nM | 14.13 µM | 10.00 µM | 33.11 µM | 4.47 µM | 8.51 µM | 18.20 µM | 77.6 µM | –
3 | CN(C)c1ccc2[nH]c(Cl)c(/C=C3/C(=O)Nc4ccc(Cl)cc43)c2c1 [Compound 18] | 8.13 µM | 17.78 µM | 9.12 µM | 9.77 µM | – | 11.22 µM | 13.49 µM | 10.00 µM | 5.50 µM | 7.24 µM | 11.75 µM | 38.9 µM | –
4 | COc1cc2c(/C=C3/C(=O)Nc4ccc(Br)cc43)c(Cl)[nH]c2cc1C [Compound 4] | 10.96 µM | 6.17 µM | 10.47 µM | 9.33 µM | – | 9.55 µM | 7.94 µM | 14.13 µM | 8.91 µM | 6.76 µM | 8.13 µM | 39.8 µM | –
5 | COc1cc2c(cc1C)N(C)C(=O)/C2=C/c1c(Cl)[nH]c2ccccc12 [Compound 16] | 12.88 µM | 7.41 µM | 8.32 µM | 10.96 µM | 450 nM | 18.20 µM | 21.38 µM | 12.30 µM | 7.59 µM | 9.33 µM | 11.75 µM | – | effect on MCF-7 cell growth (total cell number) [11]: initially decreased cell proliferation, however after 24 h, the cells recovered and started to grow; p53 expression [12]: caused a p53 increase; maximum tolerated dose (MTD) [13]: 100 mg/kg; ERK phosphorylation [14]: decreased ERK phosphorylation
6 | COc1cc2c(/C=C3/C(=O)Nc4ccc(Br)cc43)c(Cl)n(C)c2cc1C [Compound 9] | 6.76 µM | 20.89 µM | 4.90 µM | 8.32 µM | 1660 nM | 7.41 µM | 8.91 µM | 9.33 µM | 7.08 µM | 6.03 µM | 13.49 µM | 36.3 µM | –
7 | CC[C@]1(O)C[C@H]2CN(CCc3c([nH]c4ccccc34)[C@@](C(=O)OC)(c3cc4c(cc3OC)N(C=O)[C@H]3[C@@](O)(C(=O)OC)[C@H](OC(C)=O)[C@]5(CC)C=CCN6CC[C@]43[C@@H]65)C2)C1 [Vincristine sulfate, reference compound] | 19.95 µM | 15.85 µM | 7.94 µM | 10.00 µM | – | 7.94 µM | 6.31 µM | 15.85 µM | 6.31 µM | 3.98 µM | 19.95 µM | – | GI50 [15]: 200 nM
8 | COc1cc2c(/C=C3/C(=O)Nc4ccc(N(C)C)cc43)c(Cl)n(C)c2cc1C [Compound 10] | 69.18 µM | 44.67 µM | 54.95 µM | 67.61 µM | – | 67.61 µM | 97.72 µM | 91.20 µM | 60.26 µM | 70.79 µM | 77.62 µM | – | CC50 [4, 21]: 97.7 µM
9 | COc1ccc2c(c1)/C(=C\c1c(Cl)[nH]c3ccc(N(C)C)cc13)C(=O)N2 [Compound 20] | 13.80 µM | 10.23 µM | 8.51 µM | 12.02 µM | 2290 nM | 15.49 µM | 19.05 µM | 15.49 µM | 7.94 µM | 9.55 µM | 15.14 µM | 49 µM | –
10 | COc1cc2c(cc1C)N(C)C(=O)/C2=C/c1c(Cl)n(C)c2cc(C)c(OC)cc12 [Compound 15] | 41.69 µM | 56.23 µM | 36.31 µM | 52.48 µM | 14100 nM | 67.61 µM | 67.61 µM | 69.18 µM | 26.92 µM | 83.18 µM | 60.26 µM | 87.1 µM | –
11 | COc1cc2c(cc1C)NC(=O)/C2=C/c1c(Cl)n(C)c2cc(C)c(OC)cc12 [Compound 8] | – | 60.26 µM | 77.62 µM | 77.62 µM | 24000 nM | 45.71 µM | 97.72 µM | 97.72 µM | 87.10 µM | 87.10 µM | 91.20 µM | – | CC50 [4, 21]: 91.2 µM
12 | COc1cc2c(/C=C3/C(=O)N(C)c4ccc(O)cc43)c(Cl)n(C)c2cc1C [Compound 14] | 4.27 µM | 0.47 µM | 1.70 µM | 3.39 µM | 100 nM | 7.41 µM | 3.16 µM | 6.03 µM | 1.74 µM | 3.55 µM | 11.75 µM | 33.9 µM | –
13 | COc1cc2c(/C=C3/C(=O)Nc4cc(Cl)ccc43)c(Cl)n(C)c2cc1C [Compound 12] | 15.85 µM | 1.74 µM | 5.62 µM | 3.80 µM | – | 7.08 µM | – | 11.48 µM | 1.20 µM | 0.95 µM | 2.34 µM | 49 µM | effect on MCF-7 cell growth (total cell number) [11]: blocked MCF-7 cell growth within 48 h; cellular Bax by immunofluorescence microscopy ([16]; 5 μM, 24 h): considerable Bax accumulation; increase of Bax, densitometric analysis of Western blotting ([16]; n=3, data not shown): 2.8 times; p53 expression [12]: caused a p53 increase; induction of p53 (densitometry) ([12]; 24 h): threefold induction of p53; cell cycle distribution: G2/M phase [17]: marked accumulation of MCF-7 cells in the G2/M phase; sub-G1 peak (apoptotic cells) [17]: a notable cell population was observed in a sub-G1-peak; Akt phosphorylation [18]: only slightly decreased; increase of p21 (densitometry) [19]: about 90%; ERK phosphorylation [14]: decreased ERK phosphorylation
14 | CN(C)c1ccc2[nH]c(Cl)c(/C=C3/C(=O)Nc4ccc(O)cc43)c2c1 [Compound 19] | 33.88 µM | 13.49 µM | 33.88 µM | 29.51 µM | 4370 nM | 25.70 µM | 53.70 µM | 31.62 µM | 36.31 µM | 20.42 µM | 52.48 µM | – | –
